Measurements from ChEMBL document CHEMBL5108036, “A concise SAR-analysis of antimicrobial cationic amphipathic barbiturates for an improved activity-toxicity profile” (Eur J Med Chem, 2022).

Experiments:
Staphylococcus aureus = assay: Antibacterial activity against Staphylococcus aureus ATCC 9144 incubated for 48 hrs and measured by broth microdilution assay; assay type: functional
How it was run: (§1)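 MICs in µg/mL were measured against the reference strains S. aureus ATCC 9144, B. subtilis 168, E. coli ATCC 25922 and P. aeruginosa ATCC 27853. Compounds were tested as di-TFA salts.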

Bacillus subtilis = assay: Antibacterial activity against Bacillus subtilis 168 incubated for 48 hrs and measured by broth microdilution assay; assay type: functional; how it was run: as §1
Escherichia coli = assay: Antibacterial activity against Escherichia coli ATCC 25922 incubated for 48 hrs and measured by broth microdilution assay; assay type: functional; how it was run: as §1
Pseudomonas aeruginosa = assay: Antibacterial activity against Pseudomonas aeruginosa ATCC 27853 incubated for 48 hrs and measured by broth microdilution assay; assay type: functional; how it was run: as §1
[1] = Hemolytic activity in human RBC measured after 1 hr by microplate reader method; assay type: toxicity, cell-based, Erythrocyte; conditions: human, human red blood cells (erythrocytes)
How it was run: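 Human red blood cell lysis was used as the cytotoxicity read-out, expressed as EC50 in µg/mL. The highest concentration tested was 500 µM. Compounds were tested as di-TFA salts.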

[2] = Selectivity index, ratio HC50 for hemolytic activity in human RBC to MIC for antibacterial activity against Staphylococcus aureus ATCC 9144; assay type: toxicity; conditions: human red blood cells (erythrocytes)
How it was run: (§2)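 SI is the ratio of RBC lysis EC50 to MIC for each reference strain.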

[3] = Selectivity index, ratio HC50 for hemolytic activity in human RBC to MIC for antibacterial activity against Bacillus subtilis 168; assay type: toxicity; conditions: human red blood cells (erythrocytes); how it was run: as §2

| Structure (SMILES) | MIC (Staphylococcus aureus) [µg/mL] | MIC (Bacillus subtilis) [µg/mL] | MIC (Escherichia coli) [µg/mL] | MIC (Pseudomonas aeruginosa) [µg/mL] | EC50 at 1 h [1] [µg/mL] | selectivity ratio [2] | selectivity ratio [3] |
| --- | --- | --- | --- | --- | --- | --- | --- |
| N=C(N)N[C@H]1C[C@@H](N2C(=O)N([C@H]3C[C@@H](NC(=N)N)C3)C(=O)C(Cc3cc(Br)cc(Br)c3)(Cc3cc(Br)cc(Br)c3)C2=O)C1.O=C(O)C(F)(F)F.O=C(O)C(F)(F)F | 2 | 2 | 4 | 8 | 75 | – | – |
| NCCCN1C(=O)N(CCCN)C(=O)C(Cc2ccc(Br)c3ccccc23)(Cc2ccc(Br)c3ccccc23)C1=O.O=C(O)C(F)(F)F.O=C(O)C(F)(F)F | 2 | 2 | 4 | 4 | 23 | – | – |
| NCCCCN1C(=O)N(CCCCN)C(=O)C(Cc2cc(Br)cc(Br)c2)(Cc2ccc3ccccc3n2)C1=O.O=C(O)C(F)(F)F.O=C(O)C(F)(F)F | 32 | 8 | 128 | 256 | > 444 | – | – |
| N=C(N)NCCCCN1C(=O)N(CCCCNC(=N)N)C(=O)C(Cc2cc(Br)cc(Br)c2)(Cc2ccc3ccccc3n2)C1=O.O=C(O)C(F)(F)F.O=C(O)C(F)(F)F (centres undefined) | 2 | 4 | 32 | 32 | 450 | 225 | 113 |
| N[C@H]1C[C@@H](N2C(=O)N([C@H]3C[C@@H](N)C3)C(=O)C(Cc3cc(Br)cc(Br)c3)(Cc3cc(Br)cc(Br)c3)C2=O)C1.O=C(O)C(F)(F)F.O=C(O)C(F)(F)F | 8 | 4 | 4 | 8 | 50 | – | – |
| N=C(N)NCCN1C(=O)N(CCNC(=N)N)C(=O)C(Cc2cc(Br)cc(Br)c2)(Cc2cc(Br)cc(Br)c2)C1=O.O=C(O)C(F)(F)F.O=C(O)C(F)(F)F | 2 | 2 | 4 | 16 | 164 | – | – |
| N=C(N)NCCCN1C(=O)N(CCCNC(=N)N)C(=O)C(Cc2ccc(Br)c3ccccc23)(Cc2ccc(Br)c3ccccc23)C1=O.O=C(O)C(F)(F)F.O=C(O)C(F)(F)F | 2 | 2 | 4 | 8 | 61 | – | – |
| NCCCCN1C(=O)N(CCCCN)C(=O)C(Cc2ccc3ccccc3n2)(Cc2ccc3ccccc3n2)C1=O.O=C(O)C(F)(F)F.O=C(O)C(F)(F)F | 256 | 64 | > 256 | > 256 | > 390 | – | – |
| N=C(N)NCCCN1C(=O)N(CCCNC(=N)N)C(=O)C(Cc2ccc(C(F)(F)F)cc2)(Cc2cc(Br)cc(Br)c2)C1=O.O=C(O)C(F)(F)F.O=C(O)C(F)(F)F (centres undefined) | 4 | 4 | 16 | 64 | > 480 | – | – |
| N=C(N)NCCCCN1C(=O)N(CCCCNC(=N)N)C(=O)C(Cc2cc(Br)cc(Br)c2)(Cc2ccc(Br)c3ccccc23)C1=O.O=C(O)C(F)(F)F.O=C(O)C(F)(F)F (centres undefined) | 1 | 4 | 4 | 8 | 58 | – | – |
| NCCCCN1C(=O)N(CCCCN)C(=O)C(Cc2ccc(Br)c3ccccc23)(Cc2ccc(Br)c3ccccc23)C1=O.O=C(O)C(F)(F)F.O=C(O)C(F)(F)F | 2 | 2 | 4 | 4 | 27 | – | – |
| NCCCN1C(=O)N(CCCN)C(=O)C(Cc2ccc3cc(Br)ccc3n2)(Cc2ccc3cc(Br)ccc3n2)C1=O.O=C(O)C(F)(F)F.O=C(O)C(F)(F)F | 32 | 8 | 64 | 256 | > 455 | – | – |
| NCCCCN1C(=O)N(CCCCN)C(=O)C(Cc2c(Br)cc(Br)cc2Br)(Cc2c(Br)cc(Br)cc2Br)C1=O.O=C(O)C(F)(F)F.O=C(O)C(F)(F)F | 2 | 2 | 4 | 4 | 30 | – | – |
| NCCCCCN1C(=O)N(CCCCCN)C(=O)C(Cc2cc(Br)cc(Br)c2)(Cc2cc(Br)cc(Br)c2)C1=O.O=C(O)C(F)(F)F.O=C(O)C(F)(F)F | 4 | 4 | 8 | 8 | 24 | – | – |
| CN(C)CCCCN1C(=O)N(CCCCN(C)C)C(=O)C(Cc2cc(Br)cc(Br)c2)(Cc2cc(Br)cc(Br)c2)C1=O.O=C(O)C(F)(F)F.O=C(O)C(F)(F)F | 8 | 4 | 8 | 64 | 157 | – | – |
| N=C(N)NCCCN1C(=O)N(CCCNC(=N)N)C(=O)C(Cc2ccc(C(F)(F)F)cc2)(Cc2ccc(C(F)(F)F)cc2)C1=O.O=C(O)C(F)(F)F.O=C(O)C(F)(F)F | 8 | 4 | 128 | 256 | > 435 | > 54 | > 109 |
| NCCCCN1C(=O)N(CCCCN)C(=O)C(Cc2cc(Br)c(Br)cc2Br)(Cc2cc(Br)c(Br)cc2Br)C1=O.O=C(O)C(F)(F)F.O=C(O)C(F)(F)F | 4 | 4 | 8 | 8 | 27 | – | – |
| N[C@H]1CC[C@@H](N2C(=O)N([C@H]3CC[C@@H](N)CC3)C(=O)C(Cc3cc(Br)cc(Br)c3)(Cc3cc(Br)cc(Br)c3)C2=O)CC1.O=C(O)C(F)(F)F.O=C(O)C(F)(F)F | 4 | 4 | 4 | 8 | 15 | – | – |
| NCCCCCCN1C(=O)N(CCCCCCN)C(=O)C(Cc2cc(Br)cc(Br)c2)(Cc2cc(Br)cc(Br)c2)C1=O.O=C(O)C(F)(F)F.O=C(O)C(F)(F)F | 4 | 4 | 4 | 16 | 30 | – | – |
| NCCCCN1C(=O)N(CCCCN)C(=O)C(Cc2ccc3cc(Br)ccc3n2)(Cc2ccc3cc(Br)ccc3n2)C1=O.O=C(O)C(F)(F)F.O=C(O)C(F)(F)F | 16 | 4 | 256 | 256 | > 469 | – | – |
| N=C(N)NCCCCN1C(=O)N(CCCCNC(=N)N)C(=O)C(Cc2c(Br)cc(Br)cc2Br)(Cc2c(Br)cc(Br)cc2Br)C1=O.O=C(O)C(F)(F)F.O=C(O)C(F)(F)F | 2 | 1 | 4 | 4 | 30 | – | – |
| N[C@H]1CC[C@H](N2C(=O)N([C@H]3CC[C@H](N)CC3)C(=O)C(Cc3cc(Br)cc(Br)c3)(Cc3cc(Br)cc(Br)c3)C2=O)CC1.O=C(O)C(F)(F)F.O=C(O)C(F)(F)F | 2 | 2 | 2 | 4 | 16 | – | – |
| NCCCCN1C(=O)N(CCCCN)C(=O)C(Cc2cc(Br)cc(Br)c2)(C2CCCC2)C1=O.O=C(O)C(F)(F)F.O=C(O)C(F)(F)F | 16 | 8 | 64 | 64 | > 407 | – | – |
| N=C(N)NCCCCN1C(=O)N(CCCCNC(=N)N)C(=O)C(Cc2ccc(Br)c3ccccc23)(Cc2ccc(Br)c3ccccc23)C1=O.O=C(O)C(F)(F)F.O=C(O)C(F)(F)F | 4 | 4 | 4 | 8 | 36 | – | – |
| N=C(N)NCCCCCN1C(=O)N(CCCCCNC(=N)N)C(=O)C(Cc2cc(Br)cc(Br)c2)(Cc2cc(Br)cc(Br)c2)C1=O.O=C(O)C(F)(F)F.O=C(O)C(F)(F)F | 4 | 4 | 4 | 8 | 29 | – | – |
| NCCCN1C(=O)N(CCCN)C(=O)C(Cc2cc(Br)cc(Br)c2)(Cc2cc(Br)cc(Br)c2)C1=O.O=C(O)C(F)(F)F.O=C(O)C(F)(F)F | 4 | 4 | 8 | 8 | 99 | – | – |
